Test results published in ChEMBL document CHEMBL5303300, “EUbOPEN Chemogenomics Library - Multiplex” (2023).
Several values for one entry are separate records, joined by “and”; a condition that tells them apart may be missing. Identical values can stand only once.

System: HEK-293T
Experiment: Multiplex assay against HEK293T
Type: toxicity, cell-based
Settings: human, number of replicates 2
Outline: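 Imaging took place on a CQ1 microscope at 37°C and 5% CO2 once compound had been added to live cells stained at seeding with Hoechst33342, BioTracker Green Microtubule Cytoskeleton Dye, MitoTracker Red and Annexin V Alexa Fluor 680. CellPathfinder machine-learning gating classed cells as Hoechst high-intensity objects or normal cells, classed normal cells as having healthy, pyknosed or fragmented nuclei, and classed pyknosed cells as mitotic or apoptotic. Tubulin, mitochondrial-mass and membrane-permeability phenotypes are per cents of the healthy-nucleus cells.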

[1] = 12 h, 10 µM, compound concentration 10 uM
[2] = 24 h, 10 µM, compound concentration 10 uM
[3] = 48 h, 10 µM, compound concentration 10 uM
[4] = 12 h, 1 µM, compound concentration 1 uM
[5] = 24 h, 1 µM, compound concentration 1 uM
[6] = 48 h, 1 µM, compound concentration 1 uM

With `CN[C@@H]1C[C@H]2O[C@@](C)([C@@H]1OC)n1c3ccccc3c3c4c(c5c6ccccc6n2c5c31)C(=O)NC4` [STAUROSPORINE] the “Population Apoptotic (%)” value [1] was 56% and 55% and 68% and 63%, the “Population Fragmented Nuclei (%)” value [1] was 20% and 14% and 21% and the “Population Healthy Nuclei (%)” value [1] was 37% and 34% and 23% and 29%. For the same molecule, the “Population Hoechst High Intensity Objects (%)” value [1] was 7% and 8% and 5%, the “Population Membrane Permeable-Phenotype (%)” value [1] was 11% and 12% and 7% and the “Population Mitochondria Different-Phenotype (%)” value [1] was 46% and 52% and 60% and 51%. For the same molecule, the “Population Mitotic Cells (%)” value [1] was 43% and 44% and 31% and 36%, the “Population Normal (%)” value [1] was 92% and 91% and 94% and the “Population Pyknosed Nuclei (%)” value [1] was 41% and 51% and 55% and 50%. For the same molecule, the “Population Tubulin-Different-Phenotype (%)” value [1] was 72% and 77% and 76%, the “Population Apoptotic (%)” value [2] was 85% and 83% and 86% and the “Population Fragmented Nuclei (%)” value [2] was 16% and 13%. For the same molecule, the “Population Healthy Nuclei (%)” value [2] was 17% and 22% and 23% and 18%, the “Population Hoechst High Intensity Objects (%)” value [2] was 12% and 8% and 10% and 7% and the “Population Membrane Permeable-Phenotype (%)” value [2] was 10% and 7% and 6%. The “Population Mitochondria Different-Phenotype (%)” value [2] was 45% and 63% and 62%, the “Population Mitotic Cells (%)” value [2] was 14% and 16% and 13% and the “Population Normal (%)” value [2] was 87% and 91% and 89% and 92%. For the same molecule, the “Population Pyknosed Nuclei (%)” value [2] was 66% and 64% and 63% and 65%, the “Population Tubulin-Different-Phenotype (%)” value [2] was 58% and 59% and 76% and 79% and the “Population Apoptotic (%)” value [3] was 90% and 89% and 87% and 81%. The “Population Fragmented Nuclei (%)” value [3] was 13% and 11% and 10%, the “Population Healthy Nuclei (%)” value [3] was 23% and 17% and 22% and 20% and the “Population Hoechst High Intensity Objects (%)” value [3] was 14% and 9% and 11%. For the same molecule, the “Population Membrane Permeable-Phenotype (%)” value [3] was 11% and 6% and 5%, the “Population Mitochondria Different-Phenotype (%)” value [3] was 47% and 62% and 64% and 65% and the “Population Mitotic Cells (%)” value [3] was 9% and 10% and 12% and 18%. For the same molecule, the “Population Normal (%)” value [3] was 85% and 90% and 88%, the “Population Pyknosed Nuclei (%)” value [3] was 63% and 71% and 66% and the “Population Tubulin-Different-Phenotype (%)” value [3] was 59% and 72% and 68% and 75%.
For `Cc1ccc2c(c1CCC(=O)O)CC[C@@H](NS(=O)(=O)c1ccc(Cl)cc1)C2` [TERUTROBAN], the “Population Apoptotic (%)” value [4] was 59% and 56%, the “Population Fragmented Nuclei (%)” value [4] was 2% and 4% and the “Population Healthy Nuclei (%)” value [4] was 81%. For the same molecule, the “Population Hoechst High Intensity Objects (%)” value [4] was 7%, the “Population Membrane Permeable-Phenotype (%)” value [4] was 3% and 2% and the “Population Mitochondria Different-Phenotype (%)” value [4] was 20% and 14%. The “Population Mitotic Cells (%)” value [4] was 40% and 43%, the “Population Normal (%)” value [4] was 92% and the “Population Pyknosed Nuclei (%)” value [4] was 15% and 14%. The “Population Tubulin-Different-Phenotype (%)” value [4] was 47%, the “Total Cell Count” value [4] was 534 and 671 and the “Population Apoptotic (%)” value [1] was 55% and 71%. For the same molecule, the “Population Fragmented Nuclei (%)” value [1] was 5% and 3%, the “Population Healthy Nuclei (%)” value [1] was 77% and 81% and the “Population Hoechst High Intensity Objects (%)” value [1] was 8%. The “Population Membrane Permeable-Phenotype (%)” value [1] was 4% and 1%, the “Population Mitochondria Different-Phenotype (%)” value [1] was 24% and 20% and the “Population Mitotic Cells (%)” value [1] was 44% and 28%. The “Population Normal (%)” value [1] was 91%, the “Population Pyknosed Nuclei (%)” value [1] was 17% and 15% and the “Population Tubulin-Different-Phenotype (%)” value [1] was 70% and 50%. The “Total Cell Count” value [1] was 599 and 487, the “Population Apoptotic (%)” value [5] was 65% and 40% and the “Population Fragmented Nuclei (%)” value [5] was 7% and 6%. For the same molecule, the “Population Healthy Nuclei (%)” value [5] was 81% and 86%, the “Population Hoechst High Intensity Objects (%)” value [5] was 6% and 9% and the “Population Membrane Permeable-Phenotype (%)” value [5] was 3%. For the same molecule, the “Population Mitochondria Different-Phenotype (%)” value [5] was 6% and 5%, the “Population Mitotic Cells (%)” value [5] was 35% and 59% and the “Population Normal (%)” value [5] was 93% and 90%. For the same molecule, the “Population Pyknosed Nuclei (%)” value [5] was 10% and 6%, the “Population Tubulin-Different-Phenotype (%)” value [5] was 30% and 25% and the “Total Cell Count” value [5] was 837 and 1016. The “Population Apoptotic (%)” value [2] was 58% and 52%, the “Population Fragmented Nuclei (%)” value [2] was 9% and 6% and the “Population Healthy Nuclei (%)” value [2] was 79% and 84%. The “Population Hoechst High Intensity Objects (%)” value [2] was 8% and 9%, the “Population Membrane Permeable-Phenotype (%)” value [2] was 2% and 3% and the “Population Mitochondria Different-Phenotype (%)” value [2] was 9% and 7%. The “Population Mitotic Cells (%)” value [2] was 41% and 47%, the “Population Normal (%)” value [2] was 91% and 90% and the “Population Pyknosed Nuclei (%)” value [2] was 11% and 9%. For the same molecule, the “Population Tubulin-Different-Phenotype (%)” value [2] was 44% and 35%, the “Total Cell Count” value [2] was 911 and 714 and the “Population Apoptotic (%)” value [6] was 11%. For the same molecule, the “Population Fragmented Nuclei (%)” value [6] was 12% and 9%, the “Population Healthy Nuclei (%)” value [6] was 82% and 86% and the “Population Hoechst High Intensity Objects (%)” value [6] was 7% and 9%. For the same molecule, the “Population Membrane Permeable-Phenotype (%)” value [6] was 4% and 7%, the “Population Mitochondria Different-Phenotype (%)” value [6] was 0% and 1% and the “Population Mitotic Cells (%)” value [6] was 88%. For the same molecule, the “Population Normal (%)” value [6] was 92% and 90%, the “Population Pyknosed Nuclei (%)” value [6] was 4% and 3% and the “Population Tubulin-Different-Phenotype (%)” value [6] was 12% and 11%. The “Total Cell Count” value [6] was 2114 and 2407, the “Population Apoptotic (%)” value [3] was 26% and 21% and the “Population Fragmented Nuclei (%)” value [3] was 14% and 10%. For the same molecule, the “Population Healthy Nuclei (%)” value [3] was 80% and 86%, the “Population Hoechst High Intensity Objects (%)” value [3] was 9% and 8% and the “Population Membrane Permeable-Phenotype (%)” value [3] was 6% and 5%. The “Population Mitochondria Different-Phenotype (%)” value [3] was 1%, the “Population Mitotic Cells (%)” value [3] was 73% and 78% and the “Population Normal (%)” value [3] was 90% and 91%. The “Population Pyknosed Nuclei (%)” value [3] was 5% and 3%, the “Population Tubulin-Different-Phenotype (%)” value [3] was 20% and 15% and the “Total Cell Count” value [3] was 1958 and 1618.
